Rows were chosen to be rich in hits. Some 2.7% of all compounds tested hit in one or more screens of this group.
GSTO1 inh: blocks human GSTO1 in RBBP9 counter-screen | recombinant GSTO1, activity-based probe fluorescence polarization | hit rate 1.1% among 300,000 | inhibition, % at 5.96 µM | AID 1974;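 active = inhibition above the campaign mean inhibition plus 3 SD, cut at about 35% in these data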;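 also: 0% = GSTO1-1 with DMSO and 100% = wells lacking GSTO1-1 enzyme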
PAD4 inh: blocks human protein arginine deiminase 4; Q9UM07; recombinant PAD4, RCA probe fluorescence polarization; inhibition, % at 6.36 µM; hit rate 0.41% among 330,000; AID 485272;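 active = percent inhibition above a cutoff equal to the mean of all tested compounds plus 3 SD, cut at about 15% in these data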;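 also: 0% = PAD4 with RCA probe and DMSO and 100% = probe without PAD4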
RBBP9 inhibitor: blocks human serine hydrolase RBBP9; AID 1515; hit rate 0.2% among 220,000; inhibition, % at 7.94 µM; O75884; recombinant RBBP9, FP-Rh probe fluorescence polarization;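 active = inhibition above the campaign mean of all tested compounds plus 3 SD, cut at about 14% in these data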;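 also: plate controls were DMSO wells with RBBP9 for no effect and wells lacking RBBP9 protein for full effect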
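Measured by – fluorescence polarization · Test system – RBBP9 protein · Input – 2.5 µM RBBP9 dispensing solution, before mixing · Measure – percent inhibition from mP, scaled between DMSO and no-protein wells · Benchmarks – DMSO-treated enzyme wells and wells lacking RBBP9 · Times – preincubation 30 min plus labeling 45 min at 25 °C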
SIAE inh: blocks human sialic acid acetylesterase; Q9HAT2; SIAE FP-Rh probe binding, fluorescence polarization; inhibition, % at 9.66 µM; hit rate 0.69% among 370,000; AID 1053197;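 active = inhibition above a cutoff: mean of compounds within the control limits plus 3 SD of those, cut at about 17% in these data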;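 also: 0% = plate median of compound wells and 100% = probe without SIAE protein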
Target sequence (Q9HAT2 whole entry, looked up): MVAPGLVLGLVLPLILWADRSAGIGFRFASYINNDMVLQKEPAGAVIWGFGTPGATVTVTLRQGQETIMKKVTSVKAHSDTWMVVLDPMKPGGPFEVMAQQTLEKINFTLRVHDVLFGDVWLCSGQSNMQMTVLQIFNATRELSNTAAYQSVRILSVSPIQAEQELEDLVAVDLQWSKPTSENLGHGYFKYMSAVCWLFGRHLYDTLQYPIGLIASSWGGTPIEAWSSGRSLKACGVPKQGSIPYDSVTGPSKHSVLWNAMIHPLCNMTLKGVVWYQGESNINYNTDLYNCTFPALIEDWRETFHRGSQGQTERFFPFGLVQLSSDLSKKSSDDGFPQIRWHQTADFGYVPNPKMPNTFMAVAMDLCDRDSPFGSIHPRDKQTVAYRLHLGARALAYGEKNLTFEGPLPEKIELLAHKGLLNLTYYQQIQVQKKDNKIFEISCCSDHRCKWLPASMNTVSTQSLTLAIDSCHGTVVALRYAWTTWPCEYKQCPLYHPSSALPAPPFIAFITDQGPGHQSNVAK
PRMT1 inh: blocks human protein arginine methyltransferase 1. hit rate 1.3% among 370,000. inhibition, % at 2.79 µM. recombinant PRMT1, activity-based probe fluorescence polarization. AID 652257. Q99873;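 active = inhibition above about 21% made by adding two undisclosed values, limit read from the data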
PAD4 confirm: PAD4 (human) inhibition, confirmed; shares compounds with PAD4 inh; recombinant PAD4, RCA probe fluorescence polarization; inhibition, % at 6.36 µM; hit rate 28% among 1,200; AID 488796;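 active = mean inhibition across replicates above the hit cutoff set by the earlier primary screen, cut at about 15% in these data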;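 also: inhibitors block active-site labeling by the probe so polarization falls; 0% = PAD4 with probe and DMSO and 100% = probe without PAD4 enzyme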
* = called active by the depositor; . = no result shown.

SMILES	GSTO1 inh	PAD4 inh	RBBP9 inhibitor	SIAE inh	PRMT1 inh	PAD4 confirm
CCOc1ccc(/C=N/NC(=S)NC2CC3CC2C2C=CCC32)cc1 (centres undefined)	-11	-2	-11	-3	4	.
CCCCN(C)CCOc1ccccc1OCC	-5	1	-4	0	0	.
CN(C)c1ccc(NC(=S)c2ccc3ccccc3n2)cc1	30	38*	.	7	9	6
CC(=O)Nc1ccc(N/C(C)=C/C(=O)c2cccnc2)cc1	0	22*	1	5	2	3
CCN(CC(=O)NCc1cccs1)C(=O)c1cc(=O)[nH]c2ccccc12	.	-5	.	-13	-8	.
Cn1nnnc1Sc1ncnc2scc(-c3ccc([N+](=O)[O-])cc3)c12	.	17*	.	6	-1	10
Cc1ccc(NC(=O)CSc2nccn(-c3ccc4c(c3)OCCO4)c2=O)cc1	15	0	.	-3	19	.
COc1ccc(OC)c(S(=O)(=O)N(C(C)=O)c2ccc3oc(=O)sc3c2)c1	23	25*	-18	-5	53*	15*
O=C1/C(=C/c2c[nH]c3ccccc23)CCC/C1=C\c1c[nH]c2ccccc12	12	-9	4	9	7	.
O=C(Nc1nc(=O)c2ccccc2s1)c1ccc(F)cc1	2	16*	7	-5	48*	1
CCC(=O)N(Cc1cc(=O)[nH]c2ccccc12)c1ccccc1C	-4	18*	-12	2	1	22*
COc1c(C(=O)NNC(=O)c2ccccc2Cl)csc1Br	-2	-1	-6	-9	2	.
CC1=N/C(=C\c2ccc([N+](=O)[O-])cc2)C(=O)N1c1ccc(C)c(Cl)c1	.	.	.	3	-1	.
CCN1CCc2c(OCC(=O)N3CCC(C)CC3)cccc2C1=O	3	0	-6	-5	-4	.
CC1COC(c2cccn2Cc2ccccc2Cl)=N1 (centres undefined)	1	45*	-6	-4	1	0
COc1ccc2noc3c2c1C(=O)c1ccccc1-3	20	143*	.	18*	157*	144*
O=C(COC(=O)c1cccnc1Cl)Nc1ccc(N2CCOCC2)cc1	.	.	.	1	5	.
Nc1nc2c(s1)CCCCCCCCCC2	0	-3	-5	13	0	.
CCN(CC)S(=O)(=O)c1ccc(Cl)c(C(=O)Nc2cc(C)nn2-c2ccccc2C(F)(F)F)c1	7	18*	-2	.	.	-3
COc1ccc(CNS(=O)(=O)NCc2ccccc2)cc1OC	-1	-1	1	1	0	.
CC(=O)c1ccc(S(=O)(=O)N2CCN(C(=O)c3ccc(-n4cncn4)c([N+](=O)[O-])c3)CC2)cc1	.	-1	.	3	-3	.
Cc1cc(OC(=O)c2ccccc2)n(CCC#N)n1	29	40*	4	3	-1	1
Nc1ccccc1C(=O)NC1CCCNC1=O (centres undefined)	4	29*	.	3	-5	1
CCOc1ccc(NC(=O)NNC(=O)COc2ccc3ccccc3c2)cc1	-4	-2	.	-2	-2	.
Cc1cc(C)c2nc(NC(=O)c3ccc4c(=O)n5c(nc4c3)CCCCC5)sc2c1	1	36*	-2	-3	3	28*
SMILES	GSTO1 inh	PAD4 inh	RBBP9 inhibitor	SIAE inh	PRMT1 inh	PAD4 confirm
Cc1coc2c1C(=O)C(=O)c1c-2ccc2c1CCCC2(C)C	28	-1	4	13	17	.
CN(C1CCCCC1)S(=O)(=O)c1ccc(NC(=O)c2ccco2)cc1	-6	-2	-2	-11	-4	.
O=C(O)CCCCCN1C(=O)C(O)=C(C(=O)/C=C/c2ccccc2)C1c1ccc2c(c1)OCO2 (centres undefined)	5	-8	0	-2	4	.
CCC(=O)N(Cc1cc(=O)[nH]c2ccccc12)c1cccc(C)c1	-4	46*	-7	1	-1	33*
CCc1cccc(OCC(=O)Nc2cc(Cl)ccc2-n2cncn2)c1	.	-4	.	-4	-4	.
CCC(=O)Nc1ccccc1Sc1ncnc2scc(-c3ccccc3)c12	3	21*	-4	3	3	9
CCCSc1cc(NCCOC(=O)CCC)c([N+](=O)[O-])c2nonc12	13	4	-1	13	21	.
Nc1cc2c3c(cccc3c1)C(=O)N(CCN1CCCC1)C2=O	0	1	6	5	11	.
CCOC(=O)C1CCN(CC(=O)N2CCc3ccccc32)CC1	-1	38*	.	-1	3	2
Cc1cc(C)c(S(=O)(=O)Nc2ccc(Cl)cn2)c(C)c1	4	21*	.	-4	-1	1
COc1cccc(N2CC(C)Cn3c2nc2c3c(=O)[nH]c(=O)n2C)c1 (centres undefined)	.	.	.	-5	0	.
O=C1C=C(Nc2ccc(F)cc2)c2ccccc2C1=O	.	40*	.	5	0	38*
O=C(NCCN1CCCCCC1)c1ccc(CS(=O)(=O)c2ccc(Br)cc2)o1	1	-3	-2	.	.	.
CCCOC(=O)CCCC[C@H]1SC[C@@H](NC(=O)OC)[C@H]1NC(=O)OC	2	-7	6	-2	-2	.
CCC(=O)OCCCN1C(=O)CCC12CCC(C)CC2 (centres undefined)	.	.	.	-7	0	.
CCOC(=O)c1c(C)[nH]c(C2=NNC(=NC3CC3)SC2)c1C	11	17*	-3	.	.	12
COc1ccc(N=C2SC(C(N)=O)CC(=O)N2CCc2ccc(OC)c(OC)c2)cc1 (centres undefined)	5	0	2	-1	1	.
Fc1ccccc1/C=N/Nc1ncnc2ccccc12	4	-2	-8	-9	2	.
O=C(NCc1ccccc1)C(c1ccc(C(F)(F)F)cc1)N1CCN(CCN2CCOCC2)CC1 (centres undefined)	.	.	.	1	-6	.
CC1CCCN(CCC(=O)c2ccc(Br)cc2)C1 (centres undefined)	-25	-4	-7	-2	6	.
CCC1OC2(C)OC(=N)C1(C#N)C(C#N)(C#N)C2c1ccccc1 (centres undefined)	13	15*	3	7	5	-1
Cn1c2ccccc2c(=O)c2c(=O)n(Cc3ccco3)c(-c3ccc(F)cc3)nc21	5	-3	-26	-7	6	.
Cc1[nH]c(=S)c(C#N)c(-c2ccco2)c1C(=O)N(C)C	6	19*	1	1	31*	12
Cc1ncc(N=Nc2ccc(F)cc2)c(-c2ccc(Cl)cc2)n1	5	18*	-3	1	0	1
O=c1oc2ccccc2n1CSC1=NCCS1	-27	17*	5	8	5	10
O=c1[nH]c2ccccc2c(O)c1-[n+]1ccccc1	-7	-1	-6	4	5	.

Source: PubChem (The Scripps Research Institute Molecular Screening Center)
